In the library only some 3.8% were active in any assay of this set; here they are far more common.
CHO parental Ca: ATP-evoked calcium signal inhibitors, parental CHO, primary screen, counter-screen for OX1R antagonist project, cell-based, fluorescence, Fluo-8 calcium dye; parental CHO-K1, ATP-induced calcium, Fluo-8 fluorescence; hit rate 0.63% among 330,000; inhibition, % at 5.6 µM;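 active = inhibition above that plate's mean sample inhibition plus 3 SD, cut at about 26% in these data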;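 also: 0% = ATP-challenged DMSO wells and 100% = DMSO wells without ATP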
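Test system: parental CHO cells; detection: calcium-sensitive Fluo-8 fluorescence; evaluation: percent inhibition of calcium signal; also added: ATP as calcium-mobilizing challenge; repeats: one well per compound; control set: ATP-challenged DMSO wells low, unchallenged DMSO wells high; compound: single nominal dose of 5.6 µM per compound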
GPR7 antagonist: GPR7 receptor antagonists, primary screen, cell-based, fluorescence, single concentration; Neuropeptides B/W receptor type 1 (Homo sapiens), P48145; GPR7-expressing cells, fluorescence antagonist assay; inhibition, % at 4.4 µM; hit rate 1.1% among 290,000; in the data active = inhibition above about 16%, passing the limit was not always enough;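 also: cells stimulated with the agonist NPW; 0% = agonist with vehicle and 100% = vehicle without agonist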
Target sequence (P48145 whole entry, looked up): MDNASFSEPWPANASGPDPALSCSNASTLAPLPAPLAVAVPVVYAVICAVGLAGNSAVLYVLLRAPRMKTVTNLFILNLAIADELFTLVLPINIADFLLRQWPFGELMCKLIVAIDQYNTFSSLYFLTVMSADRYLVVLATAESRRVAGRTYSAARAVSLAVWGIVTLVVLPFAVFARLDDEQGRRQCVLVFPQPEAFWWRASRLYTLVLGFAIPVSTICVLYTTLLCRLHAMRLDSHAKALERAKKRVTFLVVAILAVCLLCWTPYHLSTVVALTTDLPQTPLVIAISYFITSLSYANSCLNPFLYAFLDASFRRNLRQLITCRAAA
OX1R antag-1: OX1R (HCRTR1) antagonists, primary screen, fluorescence, CHO/OX1R cells, Fluo-8 calcium, orexin A. Orexin/Hypocretin receptor type 1 (Homo sapiens), O43613. Fluo-8 calcium fluorescence. inhibition, % at 5 µM. hit rate 0.43% among 330,000. AID 434989, 2010;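 active = inhibition above its plate's threshold, mean inhibition of all tested compounds on the plate plus 3 SD, cut at about 37% in these data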;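 also: 0% = orexin A challenge wells and 100% = SB-334867-A antagonist wells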
MPTP block: mitochondrial permeability transition pore inhibitors, primary screen, biochemical, isolated mouse mitochondria, absorbance; hit rate 1.4% among 360,000; Ca2+ swelling absorbance, 30 min; AID 602449, 2012; inhibition, % at 10 µM;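 active = inhibition of 50% or more, scaled per plate between neutral and stimulator controls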;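 also: 0% = DMSO wells given calcium and 100% = 1 mM EGTA wells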
OX1R antag-2: antagonists of human orexin 1 receptor (OX1R); inhibition, % at 6.6 µM; Orexin/Hypocretin receptor type 1 (Homo sapiens), O43613; OX1R-expressing cells, FRET antagonist read-out; hit rate 1.8% among 330,000; in the data active = inhibition mostly above about 38%, no sharp cut-off; inactive = mostly below about 40%;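 also: 0% = agonist challenge alone and 100% = reference antagonist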
Rh123 counter: fluorescence retest of MPTP screen hits in isolated mitochondria, single concentration. shares compounds with MPTP block. membrane potential, Rhodamine 123 fluorescence. inhibition, % at 10 µM. hit rate 78% among 5,000; in the data active = inhibition above about 22%;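 also: 0% = DMSO vehicle and 100% = positive control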
MPTP abs DR: mitochondrial permeability transition pore inhibitors, dose response, biochemical, absorbance, uHTS hits | AID 651561, 2012 | shares compounds with MPTP block | isolated mitochondria swelling | hit rate 58% among 780 | IC50, µM; in the data active = IC50 below about 20 µM
MPTP cs DR: fluorescent counter-screen in isolated mitochondria, dose response, counter-screen for MPTP inhibitor project, biochemical, fluorescence, uHTS hits; shares compounds with MPTP block; AID 651564, 2012; isolated mitochondria counterscreen, fluorescence read-out; IC50, µM; hit rate 49% among 780; in the data active = IC50 below about 80 µM
Active calls of the source: *; nt = no result shown; + = active, no number.

SMILES | CHO parental Ca | GPR7 antagonist | OX1R antag-1 | MPTP block | OX1R antag-2 | Rh123 counter | others
Cc1ccc(-n2cc(CNCCCn3ccnc3C)c(-c3ccc(F)cc3)n2)cc1 | -14 | -4 | -24 | 60* | 13 | -12
O=C(C1CCCCC1)N1CCN=C1SCc1cccnc1 | -8 | 9 | -19 | -2 | 11 | nt
COc1ccccc1C(=O)ON=C1c2ccccc2-c2ccccc21 | 4 | -13 | -20 | 1 | 17 | nt
COC(=O)[C@@]1(Cc2ccc(OC)cc2)[C@H]2c3cc(C(=O)N(C)C)n(CCc4ccc(OC)c(Br)c4)c3C[C@H]2CN1C(=O)c1ccccc1 | -25 | 22 | -32 | nt | -6 | nt
COc1ccc(N(C(=O)Cn2nnc(-c3ccc(C)o3)n2)C(C(=O)NC2CCCC2)c2ccncc2)cc1 (configuration not stated) | -24 | -8 | -16 | 1 | 7 | nt
S=C(NCc1ccncc1)Nc1cc(Cl)cc(Cl)c1 | 2 | 5 | 10 | 68* | 5 | 99*
COC(=O)c1nc(NC(=O)c2ccccc2Cl)n[nH]1 | -2 | -9 | -4 | 1 | -1 | nt
N#Cc1c(NCCN)nc(-c2ccco2)c2c1CCCC2 | -20 | -14 | -20 | 92* | 21 | -2 | MPTP abs DR=13*;MPTP cs DR=>80
Cc1onc(-c2ccccc2)c1C(=O)/C=C/N(C)C | -20 | -5 | -13 | 1 | 26 | nt
Cc1c(C(=O)Nc2cccc(Cl)c2)c2ccccn2c1CCc1ccncc1 | nt | 10 | nt | 25 | nt | nt
COc1cc(CCc2ccccc2)c(C(=O)O)c(O)c1CC=C(C)C | nt | nt | nt | 93* | nt | 69*
O=C(Nc1ccc([N+](=O)[O-])cc1)Nc1ccc2[nH]c(=O)[nH]c2c1 | -1 | -21 | 11 | 82* | 23 | 71*
CCOC(=O)c1cccc(OCC(O)CNCCOc2ccccc2F)c1 (configuration not stated) | -26 | -3 | -21 | 74* | 19 | -12 | MPTP abs DR=8.9*;MPTP cs DR=>80
CN1CCN(c2ccccc2NC(=O)c2ccc(OCc3ccccc3)cc2)CC1 | -16 | 4 | -20 | 78* | 7 | -10 | MPTP abs DR=9.4*;MPTP cs DR=>80
Cc1n[nH]c(C)c1CCCCOc1ccccc1[N+](=O)[O-] | 48* | 8 | -11 | 85* | 59* | 74*
O=C(CSc1ccccn1)C12CC3CC(CC(C3)C1)C2 | -18 | -6 | -39 | 1 | 26 | nt
O=C(COC(=O)CCc1c[nH]c2ccccc12)Nc1cc([N+](=O)[O-])ccc1Cl | -10 | 2 | -13 | 0 | 30 | nt
S=C(NCCC(c1ccccc1)c1ccccc1)Nc1ccc(Cl)cc1 | -15 | 16 | 16 | 93* | 17 | 75*
COc1ccc(Nc2nc(-c3c(C)nc4ncccn34)cs2)cc1 | nt | 10 | nt | 7 | nt | nt
N#CCCn1nc(-c2ccc(Br)cc2)cc1Nc1ccccc1NC(=O)C(F)(F)F | 5 | -4 | 18 | 95* | 8 | 84*
COC(=O)Cc1cc(=O)n2[nH]c(C)cc2n1 | -12 | -2 | -9 | + | -8 | 2 | MPTP abs DR=>100;MPTP cs DR=>80
COc1ccc(NS(=O)(=O)c2ccc(N3CC(O)=C(c4ccccc4)C3=N)cc2)cc1 | -3 | -4 | -13 | 1 | 8 | nt
N#C/C(=C(/O)CN1CCN(c2ccccc2F)CC1)c1nc(-c2ccc(Cl)cc2)cs1 | 6 | -5 | -3 | 58* | 27 | 71*
CC(C)NC(=O)c1ccc(CN2CCC(Cc3ccccc3)CC2)cc1 | -17 | 14 | -21 | 0 | 6 | nt
Cn1nc(C(C)(C)C)cc1NC(=O)C1(C)CCN1C(=O)CC(c1ccccc1)c1ccccc1 (configuration not stated) | nt | nt | nt | 0 | nt | nt
SMILES | CHO parental Ca | GPR7 antagonist | OX1R antag-1 | MPTP block | OX1R antag-2 | Rh123 counter | others
CCOc1ccc2nc(NC3=NC(C)(C)C=C(C)N3)nc(C)c2c1 | -16 | -8 | -23 | 86* | 8 | 85*
COC(=O)c1ccc(NC(=S)NC2CCCCC2)cc1 | -15 | 5 | -10 | 90* | 17 | 80*
CC(C)(C)C(=O)Cn1c(=N)n(Cc2ccccc2Cl)c2ccccc21 | -15 | -2 | -51 | 56* | 26 | -3 | MPTP abs DR=11*;MPTP cs DR=55*
O=C1NC(=O)N(Cc2ccccc2F)C1=O | 1 | -20 | -6 | -1 | 0 | nt
O=C(NC(c1ccc(Cl)cc1)c1c(O)ccc2ccccc12)c1ccccc1 (configuration not stated) | 16 | 3 | -1 | 80* | 32 | 59*
CC1=NN(C(N)=S)C(=O)C1N=Nc1ccc(Cl)cc1Cl (configuration not stated) | nt | 0 | nt | 55* | nt | 83*
CCOC(=O)C1=C(CC)Nc2ccccc2N/C1=N\S(=O)(=O)c1cc(Br)ccc1Br | nt | -14 | nt | 66* | nt | 82*
COCCn1c(-c2ccc(OC)cc2)cnc1N | -7 | 1 | -19 | 0 | 10 | nt
CC(C)(CC(=O)O)CC(=O)N1CCN(c2cc(C(F)(F)F)nc3ccccc23)CC1 | -4 | -2 | -8 | 0 | 3 | nt
Fc1ccc(CO/N=C2\CCCc3nonc32)cc1 | -18 | -5 | -11 | -1 | 22 | nt

High-throughput results: PubChem, several laboratories
